High-throughput results: PubChem BioAssay, several laboratories
This is a sample that favours compounds with a hit; in the whole collection about 8.4% have one here.
Ecoli tolC: growth inhibitors of E. coli BW25113 tolC mutant | OD615 | growth inhibition, % at 10 µM (by protocol) | 65,000 tested, 2.2% active | AID 573;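 active = growth inhibition at or above a cutoff equal to the mean over every tested compound plus 3 SD, cut at about 60% in these data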;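 also: growth measured after 20 h incubation at 37 °C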
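Assay system: tolC-deleted E. coli BW25113. Medium: kanamycin-containing LB broth (50 µg/mL). Dosing: 10 µM final, single dose. Timing: bacterial growth with compound for 20 h at 37 °C. Detection: A615 absorbance measurement. Read-out basis: growth inhibition in percent.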
PostGolgi ctrl: inhibits growth of the yeast control strain; efflux-deficient yeast background strain, growth absorbance A615, 16 h; inhibition, % at 10 µM; 98,000 tested, 5% active
PostGolgi yeast: growth inhibition of a yeast mutant, post-Golgi transport screen | 98,000 tested, 0.9% active | inhibition, % at 10 µM | post-Golgi transport phenotypic cell assay;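 also: yeast cells grown in 1536-well plates; yeast grown about 18 h at 30C before absorbance read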
E coli WT exp: blocks growth of wild type E. coli BW25113; OD600 absorbance; growth inhibition, % at 100 µM; 98,000 tested, 0.15% active;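 active = growth inhibition above about 50% at one test dose, limit read from the data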;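 also: growth measured after 20 h incubation at 37 °C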
Cav3 T inh: inhibitors of human Cav3.2 T-type calcium channel; B-score at 10 µM; AID 449739; O95180; 100,000 tested, 4% active; Cav3.2-expressing cells, Fluo-4 calcium fluorescence FDSS; active compounds read low;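 active = single-dose well whose peak fluorescence ratio is a statistical outlier from its plate by either plate-standardised score or position-corrected B-score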
Target sequence (O95180 whole entry, looked up): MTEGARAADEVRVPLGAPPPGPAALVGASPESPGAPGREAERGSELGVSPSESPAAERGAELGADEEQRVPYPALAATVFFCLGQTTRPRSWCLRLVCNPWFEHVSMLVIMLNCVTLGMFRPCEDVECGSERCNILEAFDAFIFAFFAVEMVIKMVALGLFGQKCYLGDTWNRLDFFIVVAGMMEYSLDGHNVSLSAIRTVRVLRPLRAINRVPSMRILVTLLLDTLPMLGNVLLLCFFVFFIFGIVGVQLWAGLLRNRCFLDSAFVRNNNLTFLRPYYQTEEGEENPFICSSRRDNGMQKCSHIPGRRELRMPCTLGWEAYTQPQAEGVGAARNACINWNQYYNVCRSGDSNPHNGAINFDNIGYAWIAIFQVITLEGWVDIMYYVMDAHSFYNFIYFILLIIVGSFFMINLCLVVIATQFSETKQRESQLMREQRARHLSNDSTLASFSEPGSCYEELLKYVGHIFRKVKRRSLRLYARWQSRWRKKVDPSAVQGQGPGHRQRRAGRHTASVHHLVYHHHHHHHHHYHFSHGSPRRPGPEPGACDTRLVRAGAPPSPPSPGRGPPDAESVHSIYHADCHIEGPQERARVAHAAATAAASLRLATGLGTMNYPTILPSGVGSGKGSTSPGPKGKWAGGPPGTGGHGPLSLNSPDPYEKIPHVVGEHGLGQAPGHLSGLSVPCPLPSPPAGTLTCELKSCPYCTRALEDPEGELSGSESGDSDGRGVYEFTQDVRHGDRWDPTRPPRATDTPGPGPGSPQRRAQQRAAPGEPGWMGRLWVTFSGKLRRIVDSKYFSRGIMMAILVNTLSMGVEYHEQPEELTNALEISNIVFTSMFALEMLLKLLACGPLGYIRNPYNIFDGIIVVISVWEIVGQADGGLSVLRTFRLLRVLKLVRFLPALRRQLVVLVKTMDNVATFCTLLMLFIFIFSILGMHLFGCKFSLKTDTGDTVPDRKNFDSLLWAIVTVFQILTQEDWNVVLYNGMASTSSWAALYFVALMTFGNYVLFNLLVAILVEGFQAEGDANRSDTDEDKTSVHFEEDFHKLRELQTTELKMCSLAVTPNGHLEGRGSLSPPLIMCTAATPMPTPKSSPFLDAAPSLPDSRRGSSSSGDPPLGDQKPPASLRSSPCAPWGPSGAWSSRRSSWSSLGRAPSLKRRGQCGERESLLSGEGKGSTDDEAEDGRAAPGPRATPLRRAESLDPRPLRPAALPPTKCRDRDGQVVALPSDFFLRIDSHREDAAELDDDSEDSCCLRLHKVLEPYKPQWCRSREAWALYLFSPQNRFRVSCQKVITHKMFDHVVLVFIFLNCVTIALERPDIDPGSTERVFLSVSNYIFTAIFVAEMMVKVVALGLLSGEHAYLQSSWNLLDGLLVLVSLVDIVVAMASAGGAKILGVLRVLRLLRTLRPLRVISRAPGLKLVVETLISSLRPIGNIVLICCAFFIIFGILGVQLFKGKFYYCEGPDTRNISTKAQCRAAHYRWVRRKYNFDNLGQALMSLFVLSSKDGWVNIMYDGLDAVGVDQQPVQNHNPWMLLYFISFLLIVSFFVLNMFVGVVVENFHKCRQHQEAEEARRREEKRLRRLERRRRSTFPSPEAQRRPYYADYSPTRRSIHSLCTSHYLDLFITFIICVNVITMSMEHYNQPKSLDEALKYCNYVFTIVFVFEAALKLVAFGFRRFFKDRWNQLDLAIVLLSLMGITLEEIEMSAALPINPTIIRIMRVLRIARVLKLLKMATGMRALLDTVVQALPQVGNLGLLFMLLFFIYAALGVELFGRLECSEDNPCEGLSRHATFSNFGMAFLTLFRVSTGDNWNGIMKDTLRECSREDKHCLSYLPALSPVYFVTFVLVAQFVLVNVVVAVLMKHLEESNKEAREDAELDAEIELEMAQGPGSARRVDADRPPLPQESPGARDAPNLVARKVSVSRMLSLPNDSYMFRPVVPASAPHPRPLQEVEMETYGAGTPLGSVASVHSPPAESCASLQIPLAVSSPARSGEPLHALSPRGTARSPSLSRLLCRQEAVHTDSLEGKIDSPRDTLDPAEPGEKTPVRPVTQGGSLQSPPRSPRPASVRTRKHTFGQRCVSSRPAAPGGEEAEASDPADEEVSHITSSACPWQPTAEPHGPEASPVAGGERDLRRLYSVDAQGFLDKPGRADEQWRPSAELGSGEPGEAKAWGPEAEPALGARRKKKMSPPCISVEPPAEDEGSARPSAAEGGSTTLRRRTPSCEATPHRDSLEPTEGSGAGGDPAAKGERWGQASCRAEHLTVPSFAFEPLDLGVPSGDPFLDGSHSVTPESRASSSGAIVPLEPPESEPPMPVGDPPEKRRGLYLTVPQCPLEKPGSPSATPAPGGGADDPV
Each line names hits and unclear results; the compound was inactive in the other large screens. Rule as the data show it, unless noted: active = inhibition above about 30%; inactive = the rest.

COc1ccc(-c2c(C)n([O-])c(C)c(C)[n+]2=O)cc1OC	none
O=C(/C=C/c1ccccc1Cl)NC(=S)Nc1ccccc1C(=O)NC1CCCCC1	none (no result: Ecoli tolC)
COc1cccc(N(C(=O)Cn2nnc(-c3ccc(C)o3)n2)C(C(=O)NC(C)(C)C)c2cccs2)c1 (stereo not drawn)	none (no result: Ecoli tolC, PostGolgi ctrl, PostGolgi yeast, E coli WT exp)
CN(C(=O)c1ccc2c(=O)n3c(nc2c1)CCCCC3)c1ccccc1	none
Cc1ccc(SCCNC(=O)/C=C/c2ccccc2Cl)cc1	Cav3 T inh -2.8 (no result: Ecoli tolC)
O=C(CCN1CCN(C/C=C/c2ccccc2)CC1)Nc1ccccc1	none
CCCn1c(=S)[nH]c2cc(C(=O)N3CCc4ccccc43)ccc2c1=O	PostGolgi ctrl 103 (no result: Ecoli tolC)
Cc1cccc(-c2noc(CCCOc3ccc(Cl)cc3Cl)n2)c1	none (no result: Ecoli tolC)
CCCCC1CC(C)(C(=O)CSc2nc3ccccc3s2)OC1=O (stereo not drawn)	none (no result: Ecoli tolC)
O=C(Cn1nnc(-c2ccc(S(=O)(=O)N3CCCC3)cc2)n1)NCC1CCCO1 (stereo not drawn)	PostGolgi yeast 34
c1ccc(CSc2nnnn2-c2cccc3ccccc23)nc1	none
COc1ccc(-c2noc(CN(C)S(=O)(=O)c3ccccc3)n2)cc1OC	none (no result: PostGolgi ctrl, PostGolgi yeast, E coli WT exp)
Cc1ccc(NC(=O)CN2CCC(C(=O)c3ccc(F)cc3)CC2)cc1	Cav3 T inh -5.23 (no result: Ecoli tolC, PostGolgi ctrl, PostGolgi yeast, E coli WT exp)
CCCN1CCN(C(=O)CN2C(=O)CC(C)(C)S(=O)(=O)c3ccccc32)CC1	none
COc1cccc(NC(=S)N2CCN(C/C=C/c3ccccc3)CC2)c1	Cav3 T inh -4.9 (no result: Ecoli tolC)
COc1ccc(CCNCc2csc3nc4ccccc4n23)cc1OC	none
Cc1ccc2cc(CN(C)C(=O)C3CCCO3)c(=O)[nH]c2c1 (stereo not drawn)	none
CCOc1ccccc1-n1c(SCC(=O)NC2CCCC2)nnc1-c1ccoc1C	none
O=S(=O)(CCc1nc2ccccc2o1)c1ccc2ccccc2c1	none (no result: Ecoli tolC)
N=c1c[n+](N2CCOCC2)[n-]o1	none (no result: PostGolgi ctrl, PostGolgi yeast, E coli WT exp)
O=C(Nc1ccc(CN2CCOCC2)cc1)c1cc2ccccc2o1	PostGolgi yeast 37.7
CCn1cc([N+](=O)[O-])c(C(=O)Nc2ccc3c(c2)OCCO3)n1	PostGolgi ctrl 33 (no result: Ecoli tolC)
Cc1ccc(C(=O)CSc2nnc(CNc3nc(-c4ccccc4)cs3)n2C)cc1	Cav3 T inh -4.6 (no result: Ecoli tolC)
COc1ccccc1N1CCN(C(=O)c2sc3nc(-c4ccc(F)cc4)cn3c2C)CC1	PostGolgi ctrl 45 (no result: Cav3 T inh)
O=C(CSCc1cccc(Cl)c1)NCc1ccc2c(c1)OCO2	none (no result: Ecoli tolC)
CC(C)c1ccc(NC(=O)C(c2ccccc2)N2CCC3(CC2)OCCO3)cc1 (stereo not drawn)	Cav3 T inh -7.4 (no result: Ecoli tolC)
Nc1cc(C(=O)c2ccccc2)ccc1N1CCOCC1	none (no result: Ecoli tolC, PostGolgi ctrl, PostGolgi yeast, E coli WT exp)
O=C(CSc1ncnc2c1oc1ccccc12)NCc1ccco1	none (no result: Ecoli tolC, PostGolgi ctrl, PostGolgi yeast, E coli WT exp)
O=C(CSCc1ccc(F)cc1)Nc1nc2c(s1)CCCC2	Cav3 T inh -6.6 (no result: Ecoli tolC)
Cc1cc(Cl)ccc1OCC(=O)N1CC(C)CC(C)C1 (stereo not drawn)	Cav3 T inh -5.32
Cc1ccc(OCC(O)Cn2c3ccccc3c3ccccc32)cc1 (stereo not drawn)	PostGolgi ctrl 41 (no result: Ecoli tolC, Cav3 T inh)
COc1ccc(-c2cc3nc(C)c(CCC(=O)NCc4ccco4)c(C)n3n2)c(OC)c1	none
Cc1ccc(C)c(NC(=S)NNC(=O)c2csc3c2CCC(C)C3)c1 (stereo not drawn)	Cav3 T inh -5.4 (no result: Ecoli tolC)
O=c1cc2[nH]c3ccccc3c(=O)n2nc1-c1ccccc1	none (no result: Ecoli tolC)
CCCCCC(=O)N/N=C/c1ccc([N+](=O)[O-])o1	E coli WT exp 60 (no result: Ecoli tolC)
COc1ccc(-n2nc3c(c2NC(=O)c2c(F)cccc2Cl)CS(=O)C3)cc1 (stereo not drawn)	none
CCOC(=O)c1c(C)n(C)c2ccc(OC)c(NS(=O)(=O)c3ccc(Cl)s3)c12	PostGolgi ctrl 34
Cc1cc(NC(=O)c2cc(C(C)C)on2)nn1Cc1ccc(Cl)cc1	Cav3 T inh -7.1 (no result: Ecoli tolC)
CCCOc1ccccc1NC(=O)/C=C/C(N)=O	none (no result: Ecoli tolC)
CCN(CC)C(C(=O)Nc1ccc(C(C)C)cc1)c1ccc2c(c1)OCO2 (stereo not drawn)	Cav3 T inh -4.9 (no result: Ecoli tolC)
O=C(c1ccccc1)N1CCN(c2ccc(Cl)cc2)CC1	none
CCCCCCNc1nc(NCc2ccco2)nc(OCC)n1	Cav3 T inh -7.2 (no result: Ecoli tolC)
COc1ccccc1CN(Cc1cc2c(C)ccc(C)c2[nH]c1=O)Cc1nnnn1Cc1ccco1	none
O=[N+]([O-])c1cc(Cl)cc(/C=N\Nc2ccccn2)c1O	PostGolgi yeast 80, Cav3 T inh -3.7 (no result: Ecoli tolC)
COC(=O)CCCCCNc1ccc(C(=O)OC)cc1N	none
CCCCC(=O)Nc1nc2ccc3nc(C)sc3c2s1	PostGolgi ctrl 45 (no result: Cav3 T inh)
CCC(=O)Nc1ccccc1Nc1cc(C#N)c(C#N)cc1[N+](=O)[O-]	none (no result: Ecoli tolC, PostGolgi ctrl, PostGolgi yeast, E coli WT exp)
COc1ccc(-c2nnc(NC(=O)c3ccc(F)cc3)o2)cc1	E coli WT exp 51 (no result: Ecoli tolC, Cav3 T inh)
Cc1[nH]ccc(=O)c1OCc1c(Cl)cccc1Cl	none (no result: Ecoli tolC)
COC(C[C@@H]1O[C@@H]1[C@H](O)COCc1ccccc1)OC	none (no result: Ecoli tolC, PostGolgi ctrl, PostGolgi yeast, E coli WT exp)
Nc1nc(-c2cccnc2)nc(N2CCCCC2)n1	none
CC(CCc1ccccc1)NC(=O)CN1CCN(Cc2ccccc2)C1=O (stereo not drawn)	PostGolgi ctrl 33
Cc1cccc(NC(=O)CNc2cc(C)ccc2C)c1	Cav3 T inh -5.8
CCn1c(CSc2nc(C)cc(C)n2)nnc1SCC(=O)N1CCCc2ccccc21	none
CCOC(=O)c1c(C)sc2c1N(C(=O)CN(CC)CC)c1cc(Cl)ccc1S2	none (no result: Ecoli tolC, Cav3 T inh)
COCCn1c(C23CC4CC(CC(C4)C2)C3)n[nH]c1=S	PostGolgi ctrl 32
N=c1n(Cc2ccccc2)c2ccccc2n1CC(O)COc1ccccc1 (stereo not drawn)	Ecoli tolC 63, Cav3 T inh -4.9
CCCOC(=O)C1C2C=CC(C3CC23)C1C(=O)OCC(=O)c1ccccc1 (stereo not drawn)	Cav3 T inh -5.5 (no result: Ecoli tolC)
COc1ccccc1-c1cc(C(=O)NC(C)c2ccccc2)no1 (stereo not drawn)	Ecoli tolC 72, PostGolgi ctrl 61
COc1ccc(C2N(S(=O)(=O)c3ccc(C)cc3)CCN2S(=O)(=O)c2ccc(C)cc2)cc1	none (no result: Ecoli tolC)
CCCCn1c(CCC)nc([N+](=O)[O-])c1Sc1ccc(Cl)cn1	Cav3 T inh -9 (no result: Ecoli tolC, PostGolgi ctrl, PostGolgi yeast, E coli WT exp)
CCOC(=O)N1CCN(c2nc(-c3ccc(F)cc3)cs2)CC1	Ecoli tolC 92
Cn1c(=O)[nH]c(=O)c2c1nc(N1CCCC1)n2CCCSc1nc2ccccc2o1	PostGolgi ctrl 45.6
c1ccc(-c2nc(N3CCN(c4ccccc4)CC3)nc(-n3ccnc3)n2)cc1	PostGolgi ctrl 54
CCCCOc1ccc(CNC(=S)N/N=C/c2ccc(OC)c(OC)c2)cc1	PostGolgi ctrl 33 (no result: Ecoli tolC)
